Results taken from ChEMBL document CHEMBL4354806, “Discovery of an Orally Bioavailable Pan αv Integrin Inhibitor for Idiopathic Pulmonary Fibrosis” (J Med Chem, 2019).

Columns and labels:
[1] = Inhibition of recombinant human integrin alphaV (31 to 992 residues) beta8 (43 to 684 residues) expressed in CHO cells preincubated for 15 mins followed by Cy3B-RGD probe addition and measured after 2 hrs by fluorescence polarization assay
Summary of the method: (§1)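 Soluble purified human integrins from CHO cells, with 1 nM Cy3B-RGD probe, in 25 mM HEPES, 150 mM NaCl, 1 mM CHAPS, pH 7.4, at 20-22 °C. Final protein and cation: αvβ3 1 nM with 0.4 mM MgCl₂; αvβ5 4 nM with 0.1 mM MnCl₂; αvβ6 8 nM with MgCl₂; αvβ8 8 nM with MnCl₂. Read-out was polarization. pIC50 is mean ± SEM over test occasions.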

Integrin alpha-V/beta-6 = Integrin alpha-V/beta-6 (Homo sapiens, UniProt P06756+P18564); assay: Inhibition of recombinant human integrin alphaV (31 to 992 residues) beta6 (22 to 707 residues) expressed in CHO cells preincubated for 15 mins followed by Cy3B-RGD probe addition and measured after 2 hrs by fluorescence polarization assay; summary of the method: as §1
Integrin alpha-V/beta-3 = Integrin alpha-V/beta-3 (Homo sapiens, UniProt P05106+P06756); assay: Inhibition of recombinant human integrin alphaV (31 to 992 residues) beta3 (27 to 718 residues) expressed in CHO cells preincubated for 15 mins followed by Cy3B-RGD probe addition and measured after 2 hrs by fluorescence polarization assay; summary of the method: as §1
[2] = Inhibition of recombinant human integrin alphaV (31 to 992 residues) beta5 (24 to 719 residues) expressed in CHO cells preincubated for 15 mins followed by Cy3B-RGD probe addition and measured after 2 hrs by fluorescence polarization assay; summary of the method: as §1
[3] = Volume of distribution at steady state in CD rat at 1 mg/kg, iv and 1 mg/kg, po measured up to 24 hrs by LC-MS/MS analysis; assay type: ADME, organism-based; details: in vivo, read-out: Vdss
Summary of the method: (§2)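 Two male CD rats per arm. IV: 1 mg/kg bolus via femoral vein in DMSO:PEG200:water (5:45:50). PO: 1 mg/kg by gavage in 0.5% methyl cellulose/0.2% Tween 80. Blood was taken by tail-vein cannula to 7 h and by venipuncture to 24 h. Plasma was extracted with acetonitrile plus internal standard, and drug measured by LC-MS/MS.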

[4] = Clearance in CD rat at 1 mg/kg, iv and 1 mg/kg, po measured up to 24 hrs by LC-MS/MS analysis; assay type: ADME, organism-based; details: in vivo; summary of the method: as §2
[5] = Half life in CD rat at 1 mg/kg, iv and 1 mg/kg, po measured up to 24 hrs by LC-MS/MS analysis; assay type: ADME, organism-based; details: in vivo; summary of the method: as §2
[6] = Oral bioavailability in CD rat at 1 mg/kg administered via gavage up to 24 hrs by LC-MS/MS analysis; assay type: ADME, organism-based; details: in vivo; summary of the method: as §2
[7] = Permeability of the compound in pH 7.4 phosphate buffer measured after 3 hrs by artificial membrane permeability assay based LC-MS analysis; assay type: ADME; details: PAMPA, read-out: permeability
Summary of the method: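 Bilayer of 1.8% egg phosphatidylcholine and 1% cholesterol in n-decane on filter inserts. Phosphate buffer was 50 mM Na₂HPO₄ with 0.5% hydroxypropyl-β-cyclodextrin, pH 7.4. Compound was added to the donor (bottom) well and incubated 3 h at room temperature. Donor and acceptor concentrations were measured by liquid chromatography.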

SMILES	pIC50 [1]	IC50 (Integrin alpha-V/beta-6) [nM]	IC50 (Integrin alpha-V/beta-3) [nM]	pIC50 [2]	Vd [3] [L/kg]	clearance [4] [mL/min/kg]	half-life [5] [h]	bioavailability [6] [%]	Papp at 3 h [7] [×10⁻⁶ cm/s]
O=C(O)CC(Nc1cnc(OCCc2ccc3c(n2)NCCC3)nc1)c1ccc(Cl)cc1 (racemic)	6.1	251	7.94	8.2					
O=C(O)CC(Nc1ccc(OCCc2ccc3c(n2)NCCC3)nc1)c1ccc(Cl)cc1 (racemic)	5.6	1000	39.8	7.3					
O=C(O)CC(Nc1ccc(OCCc2ccc3c(n2)NCCC3)cn1)c1cccc(CN2CCOCC2)c1 (racemic)	7.2	63.1	3.98	8.5					
O=C(O)CC(Nc1cnc(OCCc2ccc3c(n2)NCCC3)cn1)c1cccc(Cl)c1 (racemic)	4.9	12600	5010	5.3					
O=C(O)CC(Nc1ccc(OCCc2ccc3c(n2)NCCC3)cn1)c1cccc(Br)c1 (racemic)	7.2	31.6	5.01	8.4					
O=C(O)C[C@H](Nc1ccc(OCCc2ccc3c(n2)NCCC3)nn1)c1cccc(Cl)c1	8.1	6.31	0.794	8.9					
O=C(O)CC(Nc1ccc(OCCc2ccc3c(n2)NCCC3)cn1)c1cccc(Cl)c1 (racemic)	7.1	50.1	6.31	8.2					
O=C(O)CC(Nc1ccc(OCCc2ccc3c(n2)NCCC3)cn1)c1cccc(C2CC2)c1 (racemic)	7.4	15.8	3.98	8.4	0.5	8	1.8	98	8
O=C(O)CC(Nc1ccc(OCCc2ccc3c(n2)NCCC3)cn1)c1ccc(Cl)cc1 (racemic)	6.9	39.8	3.16	8.4					
O=C(O)CC(Nc1ccc(OCCc2ccc3c(n2)NCCC3)cn1)c1ccc(CN2CCOCC2)cc1 (racemic)	6.9	31.6	3.16	8.2					
O=C(O)CC(Nc1cnc(OCCc2ccc3c(n2)NCCC3)cn1)c1ccc(Cl)cc1 (racemic)	4.5	19500	12600	4.9					
O=C(O)CC(Nc1ccc(OCCc2ccc3c(n2)NCCC3)cn1)c1ccc(Oc2ccccc2)cc1 (racemic)	7.1	12.6	2	8.5					
O=C(O)CC(Nc1ccc(OCCc2ccc3c(n2)NCCC3)cn1)c1ccc(C(F)(F)F)cc1 (racemic)	6.7	79.4	7.94	8.1					
O=C(O)CC(Nc1ccc(OCCc2ccc3c(n2)NCCC3)nc1)c1cccc(Cl)c1 (racemic)	6	398	12.6	7.8					
O=C(O)CC(Nc1ccc(OCCc2ccc3c(n2)NCCC3)cn1)c1cccc(F)c1 (racemic)	6.8	79.4	2.51	8.4					
O=C(O)CC(Nc1ccc(OCCc2ccc3c(n2)NCCC3)cn1)c1cc(C2CC2)cc(C2CC2)c1 (racemic)	6.9	316	126	7					
O=C(O)CC(Nc1ncc(OCCc2ccc3c(n2)NCCC3)cn1)c1cccc(Cl)c1 (racemic)	6.6	158	5.01	8.3					
O=C(O)C[C@@H](Nc1ccc(OCCc2ccc3c(n2)NCCC3)nn1)c1cccc(Cl)c1	5.7	794	158	7.9					
O=C(O)CC(Nc1ncc(OCCc2ccc3c(n2)NCCC3)cn1)c1ccc(Cl)cc1 (racemic)	7.2	126	1.26	9					
O=C(O)CC(Nc1ccc(OCCc2ccc3c(n2)NCCC3)nn1)c1cccc(Cl)c1 (racemic)	7.6	20	3.16	8.5					
O=C(O)CC(Nc1ccc(OCCc2ccc3c(n2)NCCC3)nn1)c1ccc(Cl)cc1 (racemic)	7.5	25.1	2	8.5					
O=C(O)CC(Nc1cnc(OCCc2ccc3c(n2)NCCC3)nc1)c1cccc(Cl)c1 (racemic)	5.6	631	50.1	7.3					
O=C(O)CC(Cc1ccc(OCCc2ccc3c(n2)NCCC3)cc1)c1ccccc1 (racemic)	5.8	1260	2	8.7					
O=C(O)CC(Nc1ccc(OCCc2ccc3c(n2)NCCC3)cc1)c1cccc(F)c1 (racemic)	6.4	100	2	8.8					
